Results on 24 compounds are retold here after ChEMBL document CHEMBL1949593, “Stilbene-chalcone hybrids: design, synthesis, and evaluation as a new class of antimalarial scaffolds that trigger cell death through stage specific apoptosis” (J Med Chem, 2012).

For data set [1], the system named is Plasmodium falciparum. Briefly: Antimalarial activity against ring stage chloroquine-sensitive Plasmodium falciparum 3D7 infected in human O positive erythrocytes after 48 hrs by SYBR green 1 fluorescence assay. The class given is functional, organism-based. The settings on record: 3D7, 48 h. In a few lines:
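P. falciparum 3D7 in O+ human erythrocytes in complete RPMI with Albumax at 37 °C under 5% O2/5% CO2. Culture was sorbitol-synchronized to rings and plated at 2% hematocrit, 1% parasitemia. Drug range was 0–100 μM with 0.4% final DMSO, in triplicate. After 48 h, SYBR Green I fluorescence was read (ex 497/em 520 nm). IC50 was taken by visual matching of 50% growth inhibition.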

Data set [2] is described as follows: Therapeutic index, ratio of IC50 for […] cells to IC50 for ring stage chloroquine-sensitive Plasmodium falciparum 3D7. Type of data set: cell-based. The settings on record: mouse, read-out: Ratio IC50. In a few lines: (§1)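 HeLa or L929 fibroblasts were seeded at 10^4 cells per well in RPMI with 10% FBS, left overnight, then exposed 24 h at 37 °C, 5% CO2. MTT was added for 3 h; formazan was dissolved in DMSO and read at 570 nm. IC50 came from dose–response curves. Index = IC50(mammalian)/IC50(Pf 3D7, SYBR Green assay).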

The test system of data set [3] is Plasmodium falciparum. The experiment in a line: Antimalarial activity against ring stage chloroquine-resistant Plasmodium falciparum INDO infected in human O positive erythrocytes after 48 hrs by SYBR green 1 fluorescence assay. The class given is functional, organism-based. In a few lines: (§2)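 Ring-stage cultures were sorbitol-synchronized in O+ human erythrocytes in RPMI 1640 with 0.5% Albumax, hypoxanthine and gentamicin, then plated at 2% hematocrit and 1% parasitemia. Drugs were tested at 0–100 μM (final DMSO 0.4%) in triplicate for 48 h at 37 °C under 5% O2/5% CO2/90% N2. Read-out was SYBR Green I (ex 497/em 520 nm). IC50 was read visually as 50% growth inhibition, with chloroquine as control.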

Data set [4] is described as follows: Inhibition of Plasmodium falciparum falcipain-2 using benzyloxycarbonyl-Phe-Arg-7-amino-4-methyl coumarin hydrochloride as substrate preincubated for 10 mins prior substrate addition by fluorimetric assay. In a few lines:
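Recombinant falcipain-2 (2 μg) was preincubated 10 min at room temperature with or without compound, in triplicate. Buffer was 100 mM sodium acetate pH 5.5 with 10 mM DTT and 1% final DMSO. Z-Phe-Arg-AMC was then added at 10 μM final. AMC release was read at ex 355/em 460 nm. IC50 was taken by visual matching of 50% inhibition.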

The nature of data set [5]: Resistance index, ratio of IC50 for ring stage chloroquine-resistant Plasmodium falciparum INDO to IC50 for ring stage chloroquine-sensitive Plasmodium falciparum 3D7. The class given is functional.
The subject of data set [6] is Plasmodium falciparum. The experiment in a line: Antimalarial activity against ring stage chloroquine-resistant Plasmodium falciparum Dd2 infected in human O positive erythrocytes after 48 hrs by SYBR green 1 fluorescence assay. The class given is functional, organism-based. As to conditions: Dd2, 48 h. In a few lines:
as §2

The nature of data set [7]: Resistance index, ratio of IC50 for ring stage chloroquine-resistant Plasmodium falciparum Dd2 to IC50 for ring stage chloroquine-sensitive Plasmodium falciparum 3D7. Type of data set: functional.
Data set [8] can be described thus: Therapeutic index, ratio of IC50 for human HeLa cells to IC50 for ring stage chloroquine-sensitive Plasmodium falciparum 3D7. The class given is cell-based. The settings on record: read-out: Ratio IC50. Put shortly:
as §1

pIC50: −log10 of the molar value.

As usually defined, the pIC50 is −log10 of the IC50, conventionally taken in molar units. Low readings indicate a high IC50, high ones a low IC50. In the case of `COc1ccc(/C=C/C(=O)c2ccc(/C=C/c3ccc(O)c(OC)c3)cc2)cc1`, the pIC50 with Plasmodium falciparum [1] is 4.47.
Compound `COc1cc(/C=C/c2ccc(/C=C/c3cc(OC)c(O)c(OC)c3)cc2)cc(OC)c1O` had a pIC50 in the data set on Plasmodium falciparum [1] of 4.96.
In the case of `COc1cc(OC)c(OC)cc1/C=C/C(=O)c1ccc(/C=C/c2ccc(O)c(O)c2)cc1`, the selectivity ratio is 7.6 in data set [2] and greater than 23.8 in data set [8]. The pIC50 was 5.34 with Plasmodium falciparum [3], 4.72 in data set [4], 5.15 in the data set with Plasmodium falciparum [6] and 5.38 in the data set on Plasmodium falciparum [1]. For the same compound, the “Ratio IC50” value in data set [5] amounted to 1.1; in data set [7], 1.7.
`COc1ccc(/C=C/c2cc(OC)c(O)c(OC)c2)cc1` had a pIC50 in the data set with Plasmodium falciparum [1] of less than 4.00.
Turning to `COc1cc(OC)c(OC)cc1/C=C/C(=O)c1ccc(/C=C/c2ccccc2)cc1`, in the data set on Plasmodium falciparum [1], the pIC50 is 4.74.
For `COc1cc(OC)c(OC)cc1/C=C/C(=O)c1ccc(/C=C/c2cc(OC)c(OS(=O)(=O)c3ccc(C)cc3)c(OC)c2)cc1`, the pIC50 in the data set on Plasmodium falciparum [1] is less than 4.00.
Take `COc1cc(OC)c(OC)cc1/C=C/C(=O)c1ccc(/C=C/c2ccc(O)cc2)cc1`: the pIC50 in the data set on Plasmodium falciparum [1] was 5.00.
On the same count and under the same terms, as for `COc1cc(OC)c(OC)cc1/C=C/C(=O)c1ccc(/C=C/c2cc(OC)c(OS(=O)(=O)c3cc(Cl)cc(Cl)c3)c(OC)c2)cc1`, the figure is less than 4.00; as for `COc1ccc(/C=C/C(=O)c2ccc(/C=C/c3ccccc3)cc2)cc1`, less than 4.00.
Turning to `COc1cc(/C=C/c2ccc(C(=O)/C=C/c3ccc(OC)c(OC)c3OC)cc2)cc(OC)c1O`, the selectivity ratio in data set [2] and in data set [8] was greater than 43 each time. Besides, the pIC50 in the data set on Plasmodium falciparum [3] was 5.23; in data set [4], 4.15; with Plasmodium falciparum [6], 5.27; with Plasmodium falciparum [1], 5.31. Moreover, the “Ratio IC50” value stood at 1.2 in data set [5] and 1.1 in data set [7].
For `COc1ccc(/C=C/C(=O)c2ccc(/C=C/c3ccccc3)cc2)cc1OC`, the pIC50 in the data set on Plasmodium falciparum [1] is 4.53.
On the same count and under the same terms, as for `O=C(/C=C/c1ccco1)c1ccc(/C=C/c2ccccc2)cc1`, the figure is less than 4.00; as for `COc1ccc(C(=O)/C=C/c2ccc(/C=C/c3cc(OC)c(O)c(OC)c3)cc2)cc1`, 4.30.
In the case of `COc1cc(OC)c(C(=O)/C=C/c2ccc(/C=C/c3cc(OC)c(O)c(OC)c3)cc2)cc1OC`, the selectivity ratio was 8.4 in data set [2] and greater than 46.5 in data set [8]. For the same compound, the pIC50 with Plasmodium falciparum [3] is 5.59; in data set [4] it was 4.00; in the data set with Plasmodium falciparum [6], 5.52; with Plasmodium falciparum [1] it was 5.37. The “Ratio IC50” value came out at 0.6 in data set [5] and 0.7 in data set [7].
For `COc1cc(OC)c(OC)cc1/C=C/C(=O)c1cccc(C(=O)/C=C/c2cc(OC)c(OC)cc2OC)c1`, the pIC50 in the data set on Plasmodium falciparum [1] is 5.55.
`COc1cc(OC)c(OC)cc1/C=C/C(=O)c1ccc(O)cc1`: the pIC50 in the data set with Plasmodium falciparum [1] is 4.21.
The same measure, in the same setting: the same measure for `COc1cc(OC)c(/C=C/C(=O)c2ccc(/C=C/c3cc(OC)c(O)c(OC)c3)cc2)c(OC)c1`: 4.80.
On to `COc1cc(OC)c(OC)cc1/C=C/C(=O)c1ccc(/C=C/c2ccc(Cl)cc2)cc1`, for which the pIC50 in the data set with Plasmodium falciparum [1] is less than 4.00.
The same measure, in the same setting: as for `O=C(/C=C/c1c[nH]c2ccc(Cl)cc12)c1ccc(/C=C/c2ccccc2)cc1`, the figure is 4.59.
The compound `O=C(/C=C/c1cccs1)c1ccc(/C=C/c2ccccc2)cc1` had a pIC50 in the data set on Plasmodium falciparum [1] of 4.44.
The same measure, in the same setting: the same measure for `COc1ccc(C(=O)/C=C/c2ccc(/C=C/c3ccc(O)c(OC)c3)cc2)cc1`: 4.18; for `COc1ccc(/C=C/C(=O)c2ccc(/C=C/c3cc(OC)c(O)c(OC)c3)cc2)cc1`: 4.82.
Regarding `COc1cc(OC)c(OC)cc1/C=C/C(=O)c1ccc(/C=C/c2cc(OC)c(OC)c(OC)c2)cc1`, the selectivity ratio in data set [2] is 29.8; in data set [8], greater than 38.5. The pIC50 in the data set with Plasmodium falciparum [3] was 5.68; in data set [4] it was 4.69; in the data set on Plasmodium falciparum [6], 5.59; with Plasmodium falciparum [1] it was 5.28. For the same compound, the “Ratio IC50” value in data set [5] worked out at 0.4; in data set [7], 0.5.
With `COc1cc(/C=C/c2ccc(C(=O)/C=C/c3cc(OC)c(OC)cc3OC)cc2)ccc1O`, the figures for the selectivity ratio in data set [2] and in data set [8] were 4.7 and greater than 37.7, respectively. The pIC50 was 5.58 in the data set with Plasmodium falciparum [3], 4.64 in data set [4], 5.43 with Plasmodium falciparum [6] and 5.28 in the data set with Plasmodium falciparum [1]. In addition, the “Ratio IC50” value amounted to 0.5 in data set [5] and 0.7 in data set [7].
